Test results published in ChEMBL document CHEMBL1142962, “Antiproliferative prenylated stilbenes and flavonoids from Macaranga alnifolia from the Madagascar rainforest” (J Nat Prod, 2007).

Assays:
Assay type in all cases: functional
Details in all cases: Homo sapiens
[1] = system: HT-29; experiment: Growth inhibition of HT29 cells
How it was run: (§1)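 Tested in the NCI 60 human tumour cell line screen, which was run by NCI. The value for each line is the GI50, the concentration giving 50% growth inhibition. Results are also shown as a mean graph across the full panel.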

[2] = system: KM12; experiment: Growth inhibition of KM12 cells
[3] = system: SW-620; experiment: Growth inhibition of SW620 cells; how it was run: as §1
[4] = system: SF-268; experiment: Growth inhibition of SF268 cells
[5] = system: SF-295; experiment: Growth inhibition of SF295 cells
[6] = system: SF-539; experiment: Growth inhibition of SF539 cells; how it was run: as §1
[7] = system: SNB-19; experiment: Growth inhibition of SNB19 cells
[8] = system: SNB-75; experiment: Growth inhibition of SNB75 cells
[9] = system: U-251; experiment: Growth inhibition of U251 cells
[10] = system: LOX IMVI; experiment: Growth inhibition of LOX IMVI cells; how it was run: as §1
[11] = system: M14; experiment: Growth inhibition of M14 cells; how it was run: as §1
[12] = system: SK-MEL-2; experiment: Growth inhibition of SK-MEL-2 cells
[13] = system: SK-MEL-28; experiment: Growth inhibition of SK-MEL-28 cells; how it was run: as §1
[14] = system: SK-MEL-5; experiment: Growth inhibition of SK-MEL-5 cells
[15] = system: UACC-257; experiment: Growth inhibition of UACC257 cells; how it was run: as §1
[16] = system: UACC-62; experiment: Growth inhibition of UACC62 cells
[17] = system: 786-0; experiment: Growth inhibition of 786-0 cells
[18] = system: ACHN; experiment: Growth inhibition of ACHN cells
[19] = system: SN12C; experiment: Growth inhibition of SN12C cells; how it was run: as §1
[20] = system: TK-10; experiment: Growth inhibition of TK10 cells
[21] = system: UO-31; experiment: Growth inhibition of UO31 cells
[22] = system: PC-3; experiment: Growth inhibition of PC3 cells
[23] = system: DU-145; experiment: Growth inhibition of DU145 cells; how it was run: as §1
[24] = system: MCF7; experiment: Growth inhibition of MCF7 cells; how it was run: as §1
[25] = system: NCI/ADR-RES; experiment: Growth inhibition of NCI/ADR-RES cells
[26] = system: MDA-MB-231; experiment: Growth inhibition of MDA-MB-231/ATCC cells; how it was run: as §1
[27] = Growth inhibition of HS 578T cells
[28] = system: MDA-MB-435; experiment: Growth inhibition of MDA-MB-435 cells
[29] = read-out: Log LC50 (the source's name) (converted)

COc1cc(/C=C/c2cc(O)c(CC=C(C)C)c(O)c2)cc2c1O[C@]1(C)C[C@@H](O)[C@@H](O)C(C)(C)[C@H]1C2 [SCHWEINFURTHIN E]
GI50 [1]: 1.29 µM
CC50 [1, 29]: > 100 µM
GI50 [2]: 0.457 µM
CC50 [2, 29]: 9.55 µM
TGI ([2]; read-out: Log TGI (converted)): 2.24 µM
GI50 [3]: 0.11 µM
CC50 [3, 29]: > 100 µM
TGI ([3]; read-out: Log TGI (converted)): 2.04 µM
GI50 [4]: 2.63 µM
CC50 [4, 29]: > 100 µM
TGI ([4]; read-out: Log TGI (converted)): > 100 µM
GI50 [5]: < 0.01 µM
CC50 [5, 29]: < 0.01 µM
TGI ([5]; read-out: Log TGI (converted)): < 0.01 µM
GI50 [6]: < 0.01 µM
TGI ([6]; read-out: Log TGI (converted)): 0.158 µM
GI50 [7]: 11 µM
CC50 [7, 29]: > 100 µM
TGI ([7]; read-out: Log TGI (converted)): > 100 µM
GI50 [8]: 1.74 µM
CC50 [8, 29]: > 100 µM
TGI ([8]; read-out: Log TGI (converted)): 20 µM
GI50 [9]: < 0.01 µM
CC50 [9, 29]: 32.4 µM
TGI ([9]; read-out: Log TGI (converted)): 3.98 µM
GI50 [10]: 0.646 µM
CC50 [10, 29]: 6.17 µM
TGI ([10]; read-out: Log TGI (converted)): 2.34 µM
GI50 [11]: < 0.01 µM
CC50 [11, 29]: 4.27 µM
TGI ([11]; read-out: Log TGI (converted)): 0.288 µM
GI50 [12]: 3.72 µM
CC50 [12, 29]: > 100 µM
TGI ([12]; read-out: Log TGI (converted)): > 100 µM
GI50 [13]: 0.372 µM
CC50 [13, 29]: > 100 µM
TGI ([13]; read-out: Log TGI (converted)): 5.25 µM
GI50 [14]: 0.661 µM
CC50 [14, 29]: 5.62 µM
TGI ([14]; read-out: Log TGI (converted)): 2.24 µM
GI50 [15]: 0.166 µM
CC50 [15, 29]: 37.2 µM
TGI ([15]; read-out: Log TGI (converted)): 3.63 µM
GI50 [16]: < 0.01 µM
CC50 [16, 29]: 4.07 µM
TGI ([16]; read-out: Log TGI (converted)): 0.372 µM
GI50 [17]: < 0.01 µM
CC50 [17, 29]: 9.77 µM
TGI ([17]; read-out: Log TGI (converted)): 1.07 µM
GI50 [18]: 0.372 µM
CC50 [18, 29]: 13.2 µM
TGI ([18]; read-out: Log TGI (converted)): 3.02 µM
GI50 [19]: 2.09 µM
CC50 [19, 29]: 34.7 µM
TGI ([19]; read-out: Log TGI (converted)): 7.59 µM
CC50 [20, 29]: 18.6 µM
TGI ([20]; read-out: Log TGI (converted)): 2.63 µM
GI50 [21]: 0.105 µM
CC50 [21, 29]: > 100 µM
TGI ([21]; read-out: Log TGI (converted)): > 100 µM
GI50 [22]: 0.138 µM
CC50 [22, 29]: 47.9 µM
TGI ([22]; read-out: Log TGI (converted)): 9.55 µM
GI50 [23]: 0.468 µM
CC50 [23, 29]: 72.4 µM
TGI ([23]; read-out: Log TGI (converted)): 14.1 µM
GI50 [24]: 0.0617 µM
CC50 [24, 29]: > 100 µM
TGI ([24]; read-out: Log TGI (converted)): 26.9 µM
GI50 [25]: 2.24 µM
CC50 [25, 29]: 50.1 µM
TGI ([25]; read-out: Log TGI (converted)): 6.61 µM
GI50 [26]: 0.851 µM
CC50 [26, 29]: 26.3 µM
TGI ([26]; read-out: Log TGI (converted)): 3.47 µM
GI50 [27]: < 0.01 µM
CC50 [27, 29]: > 100 µM
TGI ([27]; read-out: Log TGI (converted)): 0.363 µM
GI50 [28]: 0.123 µM
CC50 [28, 29]: 8.71 µM
TGI ([28]; read-out: Log TGI (converted)): 1.95 µM
